Reference: publication PMC5323440 (World Journal of Gastroenterology, 2017)
Marks after values point to notes of the source that are not given here.

Legend:
TNBS-induced colitis = experiment: TNBS-induced experimental colitis: clinical activity score rate; assay type: in vivo, Wistar rats; details: for Clinical activity score rate, 6 d: day 6, oral treatment day 6 to 10; for Clinical activity score rate, 6 d / Clinical activity score rate, 7 d / Clinical activity score rate, 8 d / Clinical activity score rate, 9 d / Clinical activity score rate, 10 d / Clinical activity score rate, 11 d: score 0-4; for Clinical activity score rate, 7 d: day 7, oral treatment day 6 to 10; for Clinical activity score rate, 8 d: day 8, oral treatment day 6 to 10; for Clinical activity score rate, 9 d: day 9, oral treatment day 6 to 10; for Clinical activity score rate, 10 d: day 10, oral treatment day 6 to 10; for Clinical activity score rate, 11 d: day 11, after oral treatment day 6 to 10
Method in brief: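 Male Wistar rats (200-230 g, n = 6/group), starved 48 h, given intrarectal TNBS 100 mg/kg in 50% v/v ethanol (0.25 mL) on day 3. Oral dosing days 6-10 as 1% sodium CMC suspension, equimolar to parent acid. Weight loss, stool consistency and rectal bleeding each scored 0-4 daily and averaged per group. Two-way ANOVA with Bonferroni versus disease control.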

[1] = Partition coefficient, n-octanol/water, shake flask method; assay type: physicochemical
myeloperoxidase (MPO) = experiment: TNBS-induced experimental colitis: colonic MPO activity; assay type: in vivo, Wistar rats; details: TNBS colitis rats, day 11, oral treatment day 6 to 10
Method in brief: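 Colon dissected on day 11 from TNBS-colitic male Wistar rats (intrarectal TNBS 100 mg/kg in 50% ethanol on day 3; oral dosing in 1% sodium CMC days 6-10; n = 6). MPO assayed by a published method, one unit degrading […] hydrogen peroxide at 25 °C. Reported as […]; one-way ANOVA with Dunnett's test.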

[2] = In vivo pharmacokinetics in plasma after oral administration; parameters: species or system Wistar rats; details: rat
Method in brief: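 Male Wistar rats (200-250 g, n = 6) housed in metabolic cages, fasted 24 h, water ad libitum. Single oral dose of prodrug (377.5 mg) or parent acid (270 mg) suspended in sodium CMC in saline (1 mL). Retro-orbital blood taken at 0 min, every 15 min for 1 h, bi-hourly to 12 h, and at 24 h, into EDTA tubes. Plasma quantified by HPLC against 80% human plasma calibration.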

[3] = Aqueous solubility in distilled water; assay type: physicochemical; details: 25 ± 1 °C
[4] = released from SLZ in the colon; cited from earlier work
chronic UC = chronic UC patients ref 24; cited from earlier work

Row | SMILES | Clinical activity score rate, 6 d (TNBS-induced colitis) | Clinical activity score rate, 7 d (TNBS-induced colitis) | Clinical activity score rate, 8 d (TNBS-induced colitis) | Clinical activity score rate, 9 d (TNBS-induced colitis) | Clinical activity score rate, 10 d (TNBS-induced colitis) | Clinical activity score rate, 11 d (TNBS-induced colitis) | Minimized clinical activity score rate (TNBS-induced colitis; oral treatment day 6 to 10) [%] | log Poct [1] | Colonic MPO activity (myeloperoxidase (MPO)) [mU/100 mg tissue] | Time of disappearance of BBA from blood [2] [h] | Time of first appearance of BBA in blood [2] [min] | Time of maximum BBA in blood [2] [min] | Aq. Solubility [3] | Fraction entering circulation by absorption from large intestine [4] [%] | Remission rate (chronic UC) [%]
1 | N[C@@H](Cc1ccc(O)cc1)C(=O)O [TY, L-tyrosine] | 2.11 ± 0.84 | 2.55 ± 0.50 | 3.22 ± 1.07 | 3.33 ± 1.15 | 2.72 ± 1.49 | 2.33 ± 1.45^NS | – | – | – | – | – | – | – | – | –
2 | N[C@H](Cc1ccccc1)C(=O)O [P, D-phenylalanine] | 2.22 ± 0.83 | 2.55 ± 0.50 | 3.16 ± 1.04 | 3.33 ± 1.15 | 2.66 ± 1.44 | 2.27 ± 1.13^NS | – | – | – | – | – | – | – | – | –
3 | N[C@@H](Cc1c[nH]c2ccccc12)C(=O)O [T, L-tryptophan] | 2.44 ± 0.69 | 2.60 ± 0.58 | 2.94 ± 0.82 | 2.66 ± 0.66 | 2.16 ± 1.08 | 1.88 ± 1.17 ^a | – | – | – | – | – | – | – | – | –
4 | C[C@H]1[C@H](C)CC[C@]2(C)CC[C@]3(C)C(=CC[C@@H]4[C@@]5(C)CC[C@@H](O)[C@](C)(C(=O)O)[C@@H]5CC[C@]43C)[C@H]12 [BBA, β-boswellic acid] | 2.77 ± 1.34 | 3.00 ± 1.00 | 2.33 ± 0.57 | 1.99 ± 0.66 | 1.33 ± 1.15 | 0.99 ± 1.10 ^e | 79 | 9.3 | 60.71 | 24 | 30 | 240 | practically insoluble | – | –
5 | Nc1ccc(O)c(C(=O)O)c1 [Prodrug 5-ASA, 5-aminosalicylate] | – | – | – | – | – | – | – | – | – | – | – | – | – | 30 | –
6 | O=C(O)c1cc(/N=N/c2ccc(S(=O)(=O)Nc3ccccn3)cc2)ccc1O [SLZ, Sulfasalazine] | 2.88 ± 0.83 | 2.44 ± 0.50 | 1.61 ± 1.13 | 1.11 ± 1.01 | 0.72 ± 0.75 | 0.38 ± 0.60 ^e | – | – | 36.21 | – | – | – | – | – | 75
7 | N[C@@H](Cc1c[nH]cn1)C(=O)O [H, L-histidine] | 2.33 ± 0.67 | 2.55 ± 0.50 | 2.88 ± 0.83 | 2.77 ± 0.69 | 2.60 ± 0.82 | 2.00 ± 1.00^NS | – | – | – | – | – | – | – | – | –
